# Results: ChEMBL document CHEMBL1141492, “Potent, exceptionally selective, orally bioavailable inhibitors of TNF-alpha Converting Enzyme (TACE): novel 2-substituted-1H-benzo[d]imidazol-1-yl)methyl)benzamide P1' substituents” (Bioorg Med Chem Lett, 2008)
# pIC50, pKi: −log10 of the molar value.
# Columns and labels:
# [1] = biological target: Disintegrin and metalloproteinase domain-containing protein 17 (Sus scrofa, UniProt O77636); test: Inhibition of semi purified pig TACE
# Blood = test: Reduction of LPS-induced TNFalpha in human whole blood; type: functional, tissue-based
# Method in brief: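 LPS-induced TNF-α production in human whole blood; suppression of TNF-α measured.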
# Interstitial collagenase = biological target: T1, Interstitial collagenase (Homo sapiens, UniProt P03956); test: Inhibition of MMP1
# T1 sequence (P03956 whole entry): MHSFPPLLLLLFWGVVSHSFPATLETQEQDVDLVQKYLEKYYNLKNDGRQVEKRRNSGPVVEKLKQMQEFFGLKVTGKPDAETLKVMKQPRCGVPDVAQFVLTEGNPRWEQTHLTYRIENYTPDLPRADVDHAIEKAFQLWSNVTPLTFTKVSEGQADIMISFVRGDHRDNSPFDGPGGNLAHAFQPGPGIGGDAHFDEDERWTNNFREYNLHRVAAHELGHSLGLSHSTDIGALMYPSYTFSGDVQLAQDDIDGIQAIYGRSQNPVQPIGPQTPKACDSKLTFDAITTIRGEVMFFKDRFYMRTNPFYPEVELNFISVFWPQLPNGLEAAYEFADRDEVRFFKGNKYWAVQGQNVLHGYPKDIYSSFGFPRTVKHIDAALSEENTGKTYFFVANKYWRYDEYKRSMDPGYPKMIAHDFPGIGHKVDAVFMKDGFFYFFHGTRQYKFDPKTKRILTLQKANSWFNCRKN
# [2] = biological target: 72 kDa type IV collagenase (Homo sapiens, UniProt P08253); test: Inhibition of MMP2
# [3] = biological target: Matrix metalloproteinase-9 (Homo sapiens, UniProt P14780); test: Inhibition of MMP9
# [4] = Apparent permeability across human Caco-2 cells; type: ADME, cell-based
# Method in brief: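 Apparent permeability measured across Caco-2 cell monolayers in the apical-to-basolateral (A→B) direction.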
# [5] = Clearance in Sprague-Dawley rat at 5.0 mg/kg, iv; type: ADME, organism-based; design: dose 5 mg/kg, route intravenous; conditions: in vivo
# Method in brief: (§1)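 Discrete or cassette (n-in-1) dosing, given intravenously and orally. Sprague–Dawley rats received 5.0 mg/kg iv and 8.0 mg/kg po; beagle dogs received 2.0 mg/kg iv and 8.0 mg/kg po. Three animals per dosing group; averaged values reported. AUC is reported in nM h.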
# [6] = Oral bioavailability in Sprague-Dawley rat at 8.0 mg/kg; type: ADME, organism-based; conditions: in vivo; method in brief: as §1
# Stromelysin-1 = Stromelysin-1 (Homo sapiens, UniProt P08254); test: Inhibition of MMP3
# Matrilysin = biological target: T2, Matrilysin (Homo sapiens, UniProt P09237); test: Inhibition of MMP7
# T2 sequence (P09237 whole entry): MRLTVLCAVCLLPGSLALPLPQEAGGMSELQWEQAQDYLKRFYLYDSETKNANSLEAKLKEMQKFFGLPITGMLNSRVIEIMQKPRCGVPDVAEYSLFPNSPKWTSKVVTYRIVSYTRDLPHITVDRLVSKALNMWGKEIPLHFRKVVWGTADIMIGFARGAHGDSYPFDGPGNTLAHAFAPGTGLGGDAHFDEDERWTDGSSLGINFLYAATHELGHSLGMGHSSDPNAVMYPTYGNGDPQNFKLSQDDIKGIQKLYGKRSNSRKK
# Neutrophil collagenase = Neutrophil collagenase (Homo sapiens, UniProt P22894); test: Inhibition of MMP8
# Stromelysin-2 = Stromelysin-2 (Homo sapiens, UniProt P09238); test: Inhibition of MMP10
# Method in brief: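 MMP Ki values come from a single determination.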
# Collagenase 3 = Collagenase 3 (Homo sapiens, UniProt P45452); test: Inhibition of MMP13
# [7] = biological target: Matrix metalloproteinase-14 (Homo sapiens, UniProt P50281); test: Inhibition of MMP14
# [8] = biological target: Matrix metalloproteinase-15 (Homo sapiens, UniProt P51511); test: Inhibition of MMP15
# Method in brief: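 Ki values against each MMP, each from a single determination.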
# [9] = biological target: Matrix metalloproteinase-16 (Homo sapiens, UniProt P51512); test: Inhibition of MMP16
# Matrix metalloproteinase-16, sequence (P51512 whole entry): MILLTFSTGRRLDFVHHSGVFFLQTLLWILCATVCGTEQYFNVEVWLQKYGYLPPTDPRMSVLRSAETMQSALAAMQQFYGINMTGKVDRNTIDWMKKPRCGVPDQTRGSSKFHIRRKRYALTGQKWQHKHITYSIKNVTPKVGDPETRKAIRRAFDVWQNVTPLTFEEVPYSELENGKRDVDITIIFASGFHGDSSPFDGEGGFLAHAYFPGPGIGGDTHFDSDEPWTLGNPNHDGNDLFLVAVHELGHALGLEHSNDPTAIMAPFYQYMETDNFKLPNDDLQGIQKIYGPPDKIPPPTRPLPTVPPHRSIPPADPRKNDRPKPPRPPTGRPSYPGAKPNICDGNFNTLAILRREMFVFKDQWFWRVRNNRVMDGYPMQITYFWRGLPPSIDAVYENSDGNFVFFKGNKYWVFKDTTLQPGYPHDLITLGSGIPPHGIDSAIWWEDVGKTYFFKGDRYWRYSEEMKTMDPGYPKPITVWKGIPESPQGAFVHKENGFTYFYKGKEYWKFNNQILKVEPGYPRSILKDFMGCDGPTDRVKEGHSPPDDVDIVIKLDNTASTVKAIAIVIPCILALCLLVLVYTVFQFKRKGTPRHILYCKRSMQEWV
# Disintegrin and metalloproteinase domain-containing protein 17, sequence (O77636 whole entry, the tested form may be a part): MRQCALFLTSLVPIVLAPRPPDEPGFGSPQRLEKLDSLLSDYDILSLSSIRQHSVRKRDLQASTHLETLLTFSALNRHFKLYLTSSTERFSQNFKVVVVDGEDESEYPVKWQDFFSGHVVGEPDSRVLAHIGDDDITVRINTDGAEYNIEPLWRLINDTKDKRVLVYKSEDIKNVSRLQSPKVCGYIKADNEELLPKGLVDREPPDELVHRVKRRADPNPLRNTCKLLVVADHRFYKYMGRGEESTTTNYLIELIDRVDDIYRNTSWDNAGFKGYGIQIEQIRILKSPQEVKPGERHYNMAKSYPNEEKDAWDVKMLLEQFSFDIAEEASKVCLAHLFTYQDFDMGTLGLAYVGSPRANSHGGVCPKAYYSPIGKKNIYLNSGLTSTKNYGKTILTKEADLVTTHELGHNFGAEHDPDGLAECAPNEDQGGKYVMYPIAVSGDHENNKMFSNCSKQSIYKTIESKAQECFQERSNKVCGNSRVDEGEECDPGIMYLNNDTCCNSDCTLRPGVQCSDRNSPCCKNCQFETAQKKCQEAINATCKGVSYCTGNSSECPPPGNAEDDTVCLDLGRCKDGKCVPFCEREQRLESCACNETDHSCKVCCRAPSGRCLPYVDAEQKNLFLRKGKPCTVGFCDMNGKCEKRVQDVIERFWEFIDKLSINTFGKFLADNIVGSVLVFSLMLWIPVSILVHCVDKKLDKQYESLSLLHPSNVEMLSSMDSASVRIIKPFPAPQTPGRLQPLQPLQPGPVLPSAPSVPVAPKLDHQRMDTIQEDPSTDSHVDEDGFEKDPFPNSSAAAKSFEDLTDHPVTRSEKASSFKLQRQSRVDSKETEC
# 72 kDa type IV collagenase, sequence (P08253 whole entry): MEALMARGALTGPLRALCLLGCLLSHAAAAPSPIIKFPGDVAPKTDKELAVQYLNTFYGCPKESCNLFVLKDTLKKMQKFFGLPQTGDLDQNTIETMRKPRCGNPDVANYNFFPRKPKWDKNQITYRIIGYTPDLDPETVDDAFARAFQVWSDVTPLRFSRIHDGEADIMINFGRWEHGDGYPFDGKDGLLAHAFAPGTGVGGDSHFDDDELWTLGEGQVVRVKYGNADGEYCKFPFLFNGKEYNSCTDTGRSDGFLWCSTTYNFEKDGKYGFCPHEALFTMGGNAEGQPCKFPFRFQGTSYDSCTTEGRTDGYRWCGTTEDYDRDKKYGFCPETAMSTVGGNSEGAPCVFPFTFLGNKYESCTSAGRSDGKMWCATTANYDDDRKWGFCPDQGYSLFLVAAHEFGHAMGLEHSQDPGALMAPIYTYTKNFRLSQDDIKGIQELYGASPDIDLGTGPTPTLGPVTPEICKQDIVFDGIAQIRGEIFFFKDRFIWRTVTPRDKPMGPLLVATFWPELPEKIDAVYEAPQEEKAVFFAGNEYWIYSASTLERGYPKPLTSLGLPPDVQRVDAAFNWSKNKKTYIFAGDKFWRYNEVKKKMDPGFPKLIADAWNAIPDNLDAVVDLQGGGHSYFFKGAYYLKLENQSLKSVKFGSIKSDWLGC
# Stromelysin-1, sequence (P08254 whole entry): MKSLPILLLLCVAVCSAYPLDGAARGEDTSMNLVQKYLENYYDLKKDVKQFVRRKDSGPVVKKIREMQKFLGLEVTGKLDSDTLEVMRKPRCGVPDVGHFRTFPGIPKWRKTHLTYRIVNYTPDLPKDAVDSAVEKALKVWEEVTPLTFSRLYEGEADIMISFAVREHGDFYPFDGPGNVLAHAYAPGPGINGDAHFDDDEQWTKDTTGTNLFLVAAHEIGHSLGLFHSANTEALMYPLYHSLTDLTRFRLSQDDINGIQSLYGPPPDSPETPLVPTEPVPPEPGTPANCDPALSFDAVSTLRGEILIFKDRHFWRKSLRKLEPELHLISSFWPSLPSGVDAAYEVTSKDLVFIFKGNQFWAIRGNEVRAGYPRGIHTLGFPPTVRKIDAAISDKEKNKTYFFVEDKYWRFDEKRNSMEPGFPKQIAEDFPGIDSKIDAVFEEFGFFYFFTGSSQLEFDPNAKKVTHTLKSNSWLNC
# Matrix metalloproteinase-15, sequence (P51511 whole entry): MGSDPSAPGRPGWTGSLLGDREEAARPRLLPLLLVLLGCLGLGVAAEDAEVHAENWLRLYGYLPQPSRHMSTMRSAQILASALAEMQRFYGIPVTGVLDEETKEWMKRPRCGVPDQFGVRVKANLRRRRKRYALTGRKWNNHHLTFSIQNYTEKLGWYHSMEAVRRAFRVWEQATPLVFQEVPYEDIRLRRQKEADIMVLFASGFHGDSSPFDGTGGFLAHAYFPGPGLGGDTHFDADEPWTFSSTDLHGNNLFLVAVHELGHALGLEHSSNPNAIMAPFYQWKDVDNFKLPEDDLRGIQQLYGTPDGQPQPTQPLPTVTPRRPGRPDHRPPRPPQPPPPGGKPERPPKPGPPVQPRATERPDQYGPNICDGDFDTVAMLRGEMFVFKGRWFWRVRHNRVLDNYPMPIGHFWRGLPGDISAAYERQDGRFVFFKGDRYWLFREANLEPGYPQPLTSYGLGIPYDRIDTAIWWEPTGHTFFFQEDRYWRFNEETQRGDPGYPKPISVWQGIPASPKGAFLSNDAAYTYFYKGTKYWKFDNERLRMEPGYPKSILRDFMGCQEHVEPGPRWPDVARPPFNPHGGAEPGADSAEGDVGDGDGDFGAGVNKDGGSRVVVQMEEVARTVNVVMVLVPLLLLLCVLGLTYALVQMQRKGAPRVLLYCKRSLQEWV
# Stromelysin-2, sequence (P09238 whole entry): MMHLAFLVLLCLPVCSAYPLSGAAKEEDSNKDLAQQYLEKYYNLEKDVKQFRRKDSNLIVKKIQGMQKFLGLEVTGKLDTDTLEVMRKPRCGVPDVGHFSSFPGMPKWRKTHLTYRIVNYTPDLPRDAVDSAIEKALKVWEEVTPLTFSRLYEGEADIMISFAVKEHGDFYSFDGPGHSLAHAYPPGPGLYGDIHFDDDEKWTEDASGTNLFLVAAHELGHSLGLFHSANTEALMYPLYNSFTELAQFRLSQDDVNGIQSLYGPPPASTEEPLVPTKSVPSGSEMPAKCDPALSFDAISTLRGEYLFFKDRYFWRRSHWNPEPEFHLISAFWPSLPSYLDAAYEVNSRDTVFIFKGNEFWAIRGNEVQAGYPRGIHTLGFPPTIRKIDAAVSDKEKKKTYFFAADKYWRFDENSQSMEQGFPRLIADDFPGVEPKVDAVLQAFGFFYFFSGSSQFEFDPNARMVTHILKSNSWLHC
# Matrix metalloproteinase-9, sequence (P14780 whole entry): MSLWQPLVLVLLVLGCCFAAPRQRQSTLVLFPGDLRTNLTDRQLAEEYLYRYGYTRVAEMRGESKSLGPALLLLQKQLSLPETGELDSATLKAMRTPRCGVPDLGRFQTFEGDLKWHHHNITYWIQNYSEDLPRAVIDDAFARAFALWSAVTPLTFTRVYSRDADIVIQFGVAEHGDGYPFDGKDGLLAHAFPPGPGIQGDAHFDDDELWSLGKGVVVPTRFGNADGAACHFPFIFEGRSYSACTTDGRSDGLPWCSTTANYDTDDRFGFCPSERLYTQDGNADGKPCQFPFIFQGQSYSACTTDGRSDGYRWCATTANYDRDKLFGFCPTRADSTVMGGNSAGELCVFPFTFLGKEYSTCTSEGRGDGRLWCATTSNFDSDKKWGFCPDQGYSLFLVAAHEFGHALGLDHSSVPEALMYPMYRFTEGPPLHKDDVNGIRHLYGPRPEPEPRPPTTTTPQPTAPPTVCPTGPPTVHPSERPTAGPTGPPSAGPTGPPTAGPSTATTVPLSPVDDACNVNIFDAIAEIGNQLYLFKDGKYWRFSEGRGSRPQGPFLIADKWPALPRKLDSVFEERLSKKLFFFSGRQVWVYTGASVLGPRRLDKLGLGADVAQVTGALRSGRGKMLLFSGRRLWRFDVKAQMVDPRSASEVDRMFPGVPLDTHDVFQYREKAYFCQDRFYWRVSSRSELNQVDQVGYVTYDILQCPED
# Neutrophil collagenase, sequence (P22894 whole entry): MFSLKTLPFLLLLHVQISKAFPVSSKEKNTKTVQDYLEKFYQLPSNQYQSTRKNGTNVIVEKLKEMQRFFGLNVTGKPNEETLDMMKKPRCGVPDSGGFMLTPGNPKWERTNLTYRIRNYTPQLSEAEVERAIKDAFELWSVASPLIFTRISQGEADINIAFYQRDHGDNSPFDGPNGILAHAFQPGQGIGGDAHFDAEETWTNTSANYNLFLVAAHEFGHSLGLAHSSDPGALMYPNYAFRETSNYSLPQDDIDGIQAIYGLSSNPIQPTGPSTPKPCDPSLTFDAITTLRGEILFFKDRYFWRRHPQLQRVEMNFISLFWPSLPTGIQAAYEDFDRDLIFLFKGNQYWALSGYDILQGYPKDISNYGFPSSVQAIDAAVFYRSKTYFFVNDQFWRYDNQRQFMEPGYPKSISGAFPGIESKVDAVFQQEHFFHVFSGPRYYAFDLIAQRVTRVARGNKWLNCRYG
Compound,pIC50 [1],pIC50 (Blood),pKi (Interstitial collagenase),pKi [2],pKi [3],Papp [4] [×10⁻⁶ cm/s],clearance [5] [mL/min/kg],bioavailability [6] [%],pKi (Stromelysin-1),pKi (Matrilysin),pKi (Neutrophil collagenase),pIC50 (Stromelysin-2),pKi (Collagenase 3),pKi [7],pKi [8],pKi [9]
CC(C)(F)c1nc2ccccc2n1Cc1ccc(C(=O)N[C@@H]2C[C@@]3(CCCO3)C[C@@H]2C(=O)NO)cc1,> 9.00,6.85,< 5.31,< 5.48,< 5.67,2.4,40,33,–,–,–,–,–,–,–,–
CC(C)c1nc2ccccc2n1Cc1ccc(C(=O)N[C@@H]2C[C@@]3(CCCO3)C[C@@H]2C(=O)NO)cc1,8.96,7.16,< 5.31,< 5.48,< 5.67,0.1,115,22,–,–,–,–,–,–,–,–
C#CCN1C[C@H](C(=O)NO)[C@H](NC(=O)c2ccc(Cn3c(C(C)(C)C)nc4ccccc43)cc2)C1,8.64,6.50,< 5.31,< 5.48,< 5.67,0.4,113,8,–,–,–,–,–,–,–,–
CC(C)c1nc2ccccc2n1Cc1ccc(C(=O)N[C@@H]2CNC[C@@H]2C(=O)NO)cc1,8.80,7.19,< 5.67,< 5.67,< 5.67,0.1,–,–,–,–,–,–,–,–,–,–
CSc1nc2ccccc2n1Cc1ccc([C@]2(N)CCN([C@H](CC(C)C)C(=O)NO)C2=O)cc1,8.21,6.50,< 5.31,6.52,6.03,–,–,–,–,–,–,–,–,–,–,–
CC(F)(F)c1nc2ccccc2n1Cc1ccc(C(=O)N[C@@H]2CCOC[C@@H]2C(=O)NO)cc1,8.59,6.73,< 5.31,< 5.48,< 5.67,0.7,20,55,–,–,–,–,–,–,–,–
CC(C)c1nc2ccccc2n1Cc1ccc(C(=O)N[C@@H]2CN(C(=O)OC(C)(C)C)C[C@@H]2C(=O)NO)cc1,9.00,7.15,< 5.67,< 5.67,< 5.67,0.2,–,–,5.41,5.46,< 5.51,5.34,< 5.30,< 5.28,< 5.15,< 5.26
O=C(N[C@@H]1COC[C@@H]1C(=O)NO)c1ccc(Cn2c(C(F)(F)F)nc3ccccc32)cc1,9.00,6.99,< 5.31,< 5.48,< 5.67,0.1,53.3,20,–,–,–,–,–,–,–,–
Cc1nc2ccccc2n1Cc1ccc(C(=O)N[C@@H]2CNC[C@@H]2C(=O)NO)cc1,8.59,7.25,< 5.67,< 5.67,< 5.67,0.1,–,–,–,–,–,–,–,–,–,–
CC(C)(C)c1nc2ccccc2n1Cc1ccc(C(=O)N[C@@H]2C[C@@]3(CCCO3)C[C@@H]2C(=O)NO)cc1,8.70,6.60,< 5.31,< 5.48,< 5.67,1.4,48.3,29,–,–,–,–,–,–,–,–
CC(C)(F)c1nc2ccccc2n1Cc1ccc(C(=O)N[C@@H]2CCOC[C@@H]2C(=O)NO)cc1,8.66,6.82,< 5.31,< 5.48,< 5.67,0.3,31.7,36,–,–,–,–,–,–,–,–
O=C(N[C@@H]1CCC[C@@H]1C(=O)NO)c1ccc(Cn2c(C3CC3)nc3ccccc32)cc1,8.57,7.27,< 5.31,< 5.48,< 5.67,2,25,22,–,–,–,–,–,–,–,–
CC(C)c1nc2ccccc2n1Cc1ccc(C(=O)N[C@@H]2CCC[C@@H]2C(=O)NO)cc1,9.00,7.19,< 5.31,< 5.48,< 5.67,0.1,50,8,–,–,–,–,–,–,–,–
CC(C)c1nc2ccccc2n1Cc1ccc(C(=O)N[C@@H]2CCOC[C@@H]2C(=O)NO)cc1,8.80,6.98,< 5.31,< 5.48,< 5.67,0.5,63.3,8,–,–,–,–,–,–,–,–
Cc1nc2ccccc2n1Cc1ccc(C(=O)N[C@@H]2CN(C(=O)OC(C)(C)C)C[C@@H]2C(=O)NO)cc1,9.00,7.04,< 5.67,< 5.67,< 5.67,0.1,–,–,5.58,5.23,–,5.80,< 5.30,< 5.28,< 5.15,< 5.26
O=C(N[C@@H]1C[C@@]2(CCCO2)C[C@@H]1C(=O)NO)c1ccc(Cn2c(C3CC3)nc3ccccc32)cc1,8.89,7.38,< 5.31,< 5.48,< 5.67,0.1,23.3,14,–,–,–,–,–,–,–,–
CSc1nc2ccccc2n1Cc1ccc(C(=O)N[C@@H]2CN(C(=O)OC(C)(C)C)C[C@@H]2C(=O)NO)cc1,> 9.00,7.21,< 5.67,< 5.67,< 5.67,0.2,–,–,< 5.35,5.39,–,< 5.00,< 5.30,< 5.28,< 5.15,< 5.26
C#CCN1C[C@H](C(=O)NO)[C@H](NC(=O)c2ccc(Cn3c(C(C)C)nc4ccccc43)cc2)C1,8.74,6.86,< 5.31,< 5.48,< 5.67,0.1,155,3,–,–,–,–,–,–,–,–
CSc1nc2ccccc2n1Cc1ccc(C(=O)N[C@@H]2CNC[C@@H]2C(=O)NO)cc1,8.80,7.47,< 5.67,< 5.67,< 5.67,0.2,–,–,–,–,–,–,–,–,–,–
